31 compounds from ChEMBL document CHEMBL1143221, “Two-carbon-elongated HIV-1 protease inhibitors with a tertiary-alcohol-containing transition-state mimic” (J Med Chem, 2008) can be followed below.

SMILES strings stand for the structures. Some results are limits rather than exact numbers.

The test system of series [1] is Human immunodeficiency virus 1. Description: Antiviral activity against HIV1 in MT4 cells by XTT assay. The following applies: Human immunodeficiency virus 1, MT4. It is filed as functional, organism-based.
Series [2] in a line: Cytotoxicity against human MT4 cells. In kind it is cell-based.
In the next series the target is Protease (Human immunodeficiency virus 1, UniProt Q9YQ12). The experiment in a line: Inhibition of HIV1 protease expressed in Escherichia coli.
Series [3] can be described thus: Permeability from apical to basolateral side of human Caco-2 cell membrane. In kind it is ADME, cell-based. On the technique in general: Caco-2 monolayers are a common model of the intestinal barrier.
A short description of series [4]: Metabolic stability in human liver microsomes after 30 mins. It is filed as ADME, Microsome. As to conditions: read-out: Stability. In a few lines: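 Test compound incubated with human liver microsomes for 30 min at 37 °C. Read-out is percent parent compound remaining.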

Chain of Protease (Q9YQ12 whole entry): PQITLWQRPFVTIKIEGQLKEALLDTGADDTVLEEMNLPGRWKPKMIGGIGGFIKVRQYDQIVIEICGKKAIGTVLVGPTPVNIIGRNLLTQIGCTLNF

In the case of `COC(=O)N[C@H](C(=O)NN(CCC[C@@](O)(Cc1ccccc1)C(=O)N[C@H]1c2ccccc2C[C@H]1O)Cc1ccc(F)cc1)C(C)(C)C`, the EC50 (usually the concentration at which the effect is half-maximal) in series [1] stood at 980 nM. Further, the CC50 (commonly the concentration that lowers cell viability or growth by half) in series [2] is more than 10000 nM. For the same compound, the Ki (usually the equilibrium dissociation constant of an inhibitor or competing ligand from its target) at Protease amounted to 6.7 nM.

As for `COC(=O)N[C@H](C(=O)NN(CCC[C@](O)(Cc1ccccc1)C(=O)N[C@H]1c2ccccc2C[C@H]1O)Cc1ccc(Br)cc1)C(C)(C)C`, in series [1], the EC50 is more than 10000 nM. This compound came in with a CC50 in series [2] of more than 10000 nM. The compound further displayed a Ki at Protease of 420 nM. In series [3], the Papp A→B (in general, the apparent permeability from the apical to the basolateral side of a cell layer) was more than 20 ×10⁻⁶ cm/s.

Regarding `COC(=O)N[C@H](C(=O)NN(CCC[C@@](O)(Cc1ccccc1)C(=O)N[C@H]1c2ccccc2C[C@H]1O)Cc1ccc(-c2csc(C)n2)cc1)C(C)(C)C`, the EC50 in series [1] came to 510 nM. The compound further registered a CC50 in series [2] of more than 10000 nM. Further, on Protease, the affinity, expressed as Ki, was 3.5 nM.

`COC(=O)N[C@H](C(=O)NN(CCC[C@@](O)(Cc1ccccc1)C(=O)N[C@H]1c2ccccc2C[C@H]1O)Cc1ccc(C#N)cc1)C(C)(C)C` registered an EC50 in series [1] of 1200 nM. This compound also displayed a CC50 in series [2] of more than 10000 nM. This compound also displayed a Ki on Protease of 2.9 nM.

In series [1], `COC(=O)N[C@H](C(=O)NN(CCC[C@@](O)(Cc1ccccc1)C(=O)N[C@H]1c2ccccc2C[C@H]1O)Cc1ccc(N2CCOCC2)cc1)C(C)(C)C` gave an EC50 of 500 nM. Also, in series [2], the CC50 was more than 10000 nM. At Protease, this compound returned a Ki of 3.6 nM.

In the case of `COC(=O)N[C@H](C(=O)NN(CCC[C@@](O)(Cc1ccccc1)C(=O)N[C@H]1c2ccccc2C[C@H]1O)Cc1ccc(-c2ccncc2)cc1)C(C)(C)C`, the EC50 in series [1] was 170 nM. Also, the CC50 in series [2] was more than 10000 nM. Also, the remaining at 0.5 h in series [4] was determined as 94%. This compound also had a Ki at Protease of 2.8 nM. The Papp A→B in series [3] was less than 20 ×10⁻⁶ cm/s.

With `COC(=O)N[C@H](C(=O)NN(Cc1ccc(Br)cc1)C[C@](O)(Cc1ccccc1)C(=O)N[C@H]1c2ccccc2C[C@H]1O)C(C)(C)C`, the EC50 in series [1] is 1100 nM.

For `COC(=O)N[C@H](C(=O)NN(Cc1ccc(Br)cc1)C(=O)CC[C@@](O)(Cc1ccccc1)C(=O)N[C@H]1c2ccccc2C[C@H]1O)C(C)(C)C`, the EC50 in series [1] was more than 10000 nM. The same compound displayed a CC50 in series [2] of more than 10000 nM.

Compound `COC(=O)N[C@H](C(=O)NN(CCC[C@@](O)(Cc1ccccc1)C(=O)N[C@H]1c2ccccc2C[C@H]1O)Cc1ccc(-c2nc(C(C)(C)C)cs2)cc1)C(C)(C)C` registered an EC50 in series [1] of 1000 nM. In addition, the CC50 in series [2] is more than 10000 nM. The compound also came in with a Ki at Protease of 24 nM.

As for `COC(=O)N[C@H](C(=O)NN(CCC[C@@](O)(Cc1ccccc1)C(=O)N[C@H]1c2ccccc2C[C@H]1O)Cc1ccc(-c2ccccn2)cc1)C(C)(C)C`, in series [1], the EC50 is 470 nM. Moreover, the CC50 in series [2] is more than 10000 nM. The compound further gave a Ki at Protease of 2.8 nM.

Turning to `COC(=O)N[C@H](C(=O)NN(CCC[C@](Cc1ccccc1)(O[Si](C)(C)C(C)(C)C)C(=O)N[C@H]1c2ccccc2C[C@H]1O)Cc1ccc(Br)cc1)C(C)(C)C`, in series [1], the EC50 is more than 10000 nM. The compound also had a CC50 in series [2] of 5800 nM. Further, the Ki at Protease came out at 190 nM.

`COC(=O)N[C@H](C(=O)NN(CCC[C@@](O)(Cc1ccccc1)C(=O)N[C@H]1c2ccccc2C[C@H]1O)Cc1ccc(Cl)cc1)C(C)(C)C` showed an EC50 in series [1] of 910 nM. For the same compound, the CC50 in series [2] was more than 10000 nM. Besides, the affinity on Protease corresponds to a Ki of 3.4 nM.

Compound `COC(=O)N[C@H](C(=O)NN(CCC[C@@](O)(Cc1ccccc1)C(=O)N[C@H]1c2ccccc2C[C@H]1O)Cc1ccc(-n2ccnc2)cc1)C(C)(C)C` returned an EC50 in series [1] of 170 nM. This compound also showed a CC50 in series [2] of more than 10000 nM. In addition, at Protease, the affinity corresponds to a Ki of 3.3 nM.

Turning to `COC(=O)N[C@H](C(=O)NN(CCC[C@@](O)(Cc1ccccc1)C(=O)N[C@H]1c2ccccc2C[C@H]1O)Cc1ccc(-c2nccs2)cc1)C(C)(C)C`, in series [1], the EC50 came out at 210 nM. In series [2], this compound displayed a CC50 of more than 10000 nM. On Protease, the affinity corresponds to a Ki of 2.3 nM. The compound further returned a Papp A→B in series [3] of more than 20 ×10⁻⁶ cm/s.

Consider `COC(=O)N[C@H](C(=O)NN(Cc1ccc(-c2cccnc2)cc1)C[C@](O)(Cc1ccccc1)C(=O)N[C@H]1c2ccccc2C[C@H]1O)C(C)(C)C`, for which the response in series [1] was half-maximal at 180 nM (EC50). For the same compound, in series [2], the CC50 is more than 10000 nM.

Consider `COC(=O)N[C@H](C(=O)NN(CCC[C@@](O)(Cc1ccccc1)C(=O)N[C@H]1c2ccccc2C[C@H]1O)Cc1ccc(Br)cc1)C(C)(C)C`, for which the EC50 in series [1] was 850 nM. For the same compound, the CC50 in series [2] is more than 10000 nM. The compound further came in with a Papp A→B in series [3] of more than 20 ×10⁻⁶ cm/s.

Turning to `COC(=O)N[C@H](C(=O)NN(CCC[C@@](O)(Cc1ccccc1)C(=O)N[C@H]1c2ccccc2C[C@H]1O)Cc1ccc(-c2ccsc2)cc1)C(C)(C)C`, in series [1], the midpoint of the response, the EC50, lay at 560 nM. In series [2], this compound showed a CC50 of more than 10000 nM. Further, the Ki on Protease came out at 10 nM.

`COC(=O)N[C@H](C(=O)NN(CCC[C@@](O)(Cc1ccccc1)C(=O)N[C@H]1c2ccccc2C[C@H]1O)Cc1ccccc1)C(C)(C)C`: a half-maximal effect in series [1] (EC50) was put at 1200 nM. In series [2], this compound had a CC50 of more than 10000 nM. Besides, at Protease, the Ki was 5.7 nM. Besides, the Papp A→B in series [3] is less than 20 ×10⁻⁶ cm/s.

On to `COC(=O)N[C@H](C(=O)NN(CCC[C@@](O)(Cc1ccccc1)C(=O)N[C@H]1c2ccccc2C[C@H]1O)Cc1ccc(-c2noc(C)n2)cc1)C(C)(C)C`, for which, in series [1], a half-maximal effect (EC50) was put at 190 nM. Moreover, in series [2], the CC50 is more than 10000 nM. Further, the Ki on Protease was 3.6 nM.

In series [1], `COC(=O)N[C@H](C(=O)NN(CCC[C@](Cc1ccccc1)(O[Si](C)(C)C(C)(C)C)C(=O)N[C@H]1c2ccccc2C[C@H]1O[Si](C)(C)C(C)(C)C)Cc1ccc(Br)cc1)C(C)(C)C` registered an EC50 of more than 10000 nM. Besides, the CC50 in series [2] is more than 10000 nM. This compound also showed a Ki at Protease of 980 nM.

Consider `COC(=O)N[C@H](C(=O)NN(CCC[C@@](O)(Cc1ccccc1)C(=O)N[C@H]1c2ccccc2C[C@H]1O)Cc1ccc(-c2cccnc2)cc1)C(C)(C)C`, for which, in series [1], the EC50 was determined as 190 nM. This compound also registered a CC50 in series [2] of more than 10000 nM. Also, the remaining at 0.5 h in series [4] turned out to be 94%. On Protease, this compound came in with a Ki of 3.6 nM. Further, the Papp A→B in series [3] is less than 20 ×10⁻⁶ cm/s.

As for `COC(=O)N[C@H](C(=O)NN(CCC[C@@](O)(Cc1ccccc1)C(=O)N[C@H]1c2ccccc2C[C@H]1O)Cc1ccc(N(C)C)cc1)C(C)(C)C`, in series [1], the EC50 worked out at 980 nM. In series [2], this compound gave a CC50 of more than 10000 nM. The compound further came in with a Ki at Protease of 4.9 nM.

Compound `COC(=O)N[C@H](C(=O)NN(CCC[C@@](O)(Cc1ccccc1)C(=O)N[C@H]1c2ccccc2C[C@H]1O)Cc1ccc(CN2CCOCC2)cc1)C(C)(C)C` had an EC50 in series [1] of 880 nM. This compound also yielded a CC50 in series [2] of more than 10000 nM. The Ki on Protease was determined as 11 nM.

Regarding `COC(=O)N[C@H](C(=O)NN(CCC[C@@](O)(Cc1ccccc1)C(=O)N[C@H]1c2ccccc2C[C@H]1O)Cc1ccc(OCc2cnc(Cl)s2)cc1)C(C)(C)C`, in series [1], a half-maximal response (EC50) required 600 nM. The compound further gave a CC50 in series [2] of more than 10000 nM.

Turning to `COC(=O)N[C@H](C(=O)NN(CCC[C@@](O)(Cc1ccccc1)C(=O)N[C@H]1c2ccccc2C[C@H]1O)Cc1ccc(I)cc1)C(C)(C)C`, in series [1], the midpoint of the response, the EC50, lay at 820 nM. The same compound had a CC50 in series [2] of more than 10000 nM. In addition, the Ki at Protease is 4.5 nM.

In series [1], `COC(=O)N[C@H](C(=O)NN(CCC[C@@](O)(Cc1ccccc1)C(=O)N[C@H]1c2ccccc2C[C@H]1O)CC(C)C)C(C)(C)C` showed an EC50 of 1800 nM. In series [2], the CC50 was more than 10000 nM. Further, at Protease, the Ki is 6.8 nM.

As to `COC(=O)N[C@H](C(=O)N[C@@H](Cc1ccccc1)[C@@H](O)CN(Cc1ccc(-c2ccccn2)cc1)NC(=O)[C@@H](NC(=O)OC)C(C)(C)C)C(C)(C)C` [ATAZANAVIR], the EC50 in series [1] is 3.9 nM. Moreover, the Ki on Protease is 2.7 nM.

Turning to `COC(=O)N[C@H](C(=O)NN(CCC[C@@](O)(Cc1ccccc1)C(=O)N[C@H]1c2ccccc2C[C@H]1O)Cc1ccc(-c2ccccc2)cc1)C(C)(C)C`, the midpoint of the response in series [1], the EC50, lay at 780 nM. The compound also yielded a CC50 in series [2] of 7500 nM. The same compound showed a Ki on Protease of 7.3 nM. Moreover, in series [3], the Papp A→B was more than 20 ×10⁻⁶ cm/s.

Turning to `COC(=O)N[C@H](C(=O)NN(CCC[C@@](O)(Cc1ccccc1)C(=O)N[C@H]1c2ccccc2C[C@H]1O)Cc1ccc(-c2cn3ccsc3n2)cc1)C(C)(C)C`, it took 480 nM to reach a half-maximal effect in series [1] (EC50). Also, the CC50 in series [2] is more than 10000 nM. The same compound came in with a Ki on Protease of 2.3 nM.

In series [1], `COC(=O)N[C@H](C(=O)NN(CCC[C@@](O)(Cc1ccccc1)C(=O)N[C@H]1c2ccccc2C[C@H]1O)Cc1ccc(-c2cncnc2)cc1)C(C)(C)C` displayed an EC50 of 220 nM. In series [2], this compound came in with a CC50 of more than 10000 nM. For the same compound, the Ki on Protease is 2.4 nM.

Regarding `CC(C)(C)NC(=O)[C@@H]1CN(Cc2cccnc2)CCN1C[C@@H](O)C[C@@H](Cc1ccccc1)C(=O)N[C@H]1c2ccccc2C[C@H]1O`, a half-maximal response in series [1] (EC50) required 41 nM.
